Data on two compounds can be found in ChEMBL document CHEMBL1671627, “Increasing trends in antimicrobial resistance among clinically important anaerobes and Bacteroides fragilis isolates causing nosocomial infections: emerging resistance to carbapenems” (2008).

Values after ≈ are worked out from the molar mass of the structure shown.

Common to all, as to type: functional
For assay [1], the system named is Clostridium paraputrificum. Briefly: Antibacterial activity against beta-lactamase producing Clostridium paraputrificum by CLSI agar dilution method in presence of clavulanate. A digest of the protocol: (§1)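 CLSI agar dilution MICs for anaerobic blood isolates (nonduplicate) collected from bloodstream-infection patients at a Taiwanese tertiary hospital, January–December 2006. Isolates were spotted by Steers replicator onto supplemented Brucella blood agar and incubated anaerobically for 48 h at 35°C. MIC was the lowest drug concentration inhibiting growth. Each run included B. fragilis ATCC 25285, B. thetaiotaomicron ATCC 29741 and E. lentum ATCC 43055 as quality-control strains.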
A general note: In agar dilution the substance is mixed into plates at graded concentrations.

Assay [2] deals with Clostridium septicum. Put plainly: Antibacterial activity against beta-lactamase producing Clostridium septicum by CLSI agar dilution method in presence of clavulanate. A digest of the protocol: as §1
Assay [3] concerns Finegoldia magna. Put plainly: Antibacterial activity against beta-lactamase producing Finegoldia magna by CLSI agar dilution method in presence of clavulanate. A digest of the protocol:
as §1

The next assay has as its system Bacteroides fragilis. Briefly: Antibacterial activity against Bacteroides fragilis assessed as susceptible isolates by CLSI agar dilution method in presence of clavulanate. An outline of the steps: (§2)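 Agar dilution per CLSI guidelines on nonduplicate anaerobic bloodstream isolates collected at NTUH, January to December 2006. Isolates were spotted by Steers replicator onto supplemented Brucella blood agar and incubated anaerobically for 48 h at 35°C. MIC was the lowest drug concentration that inhibited growth. B. fragilis ATCC 25285, B. thetaiotaomicron ATCC 29741 and E. lentum ATCC 43055 were run as QC in each run.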

In assay [4] the test system is Fusobacterium mortiferum. Briefly: Antibacterial activity against Fusobacterium mortiferum assessed as susceptible isolates by CLSI agar dilution method in presence of clavulanate. An outline of the steps: as §2
Assay [5] concerns Fusobacterium mortiferum. Briefly: Antibacterial activity against Fusobacterium mortiferum by CLSI agar dilution method in presence of clavulanate. A digest of the protocol: as §2
Assay [6] concerns Prevotella bivia. Briefly: Antibacterial activity against Prevotella bivia assessed as susceptible isolates by CLSI agar dilution method in presence of clavulanate. An outline of the steps: as §2
Assay [7] deals with Peptoniphilus asaccharolyticus. Put plainly: Antibacterial activity against beta-lactamase producing Peptoniphilus asaccharolyticus assessed as susceptible isolates by CLSI agar dilution method in presence of clavulanate. A digest of the protocol:
as §1

The test system of assay [8] is Finegoldia magna. Put plainly: Antibacterial activity against beta-lactamase producing Finegoldia magna assessed as resistant isolates by CLSI agar dilution method.
Assay [9] deals with Clostridium paraputrificum. Briefly: Antibacterial activity against beta-lactamase producing Clostridium paraputrificum by CLSI agar dilution method in presence of Tazobactam. A digest of the protocol: as §1
Assay [10] deals with Phocaeicola vulgatus. Put plainly: Antibacterial activity against beta-lactamase producing Bacteroides vulgatus by CLSI agar dilution method.
Assay [11] deals with Fusobacterium nucleatum. Put plainly: Antibacterial activity against Fusobacterium nucleatum by CLSI agar dilution method in presence of Tazobactam. A digest of the protocol: as §2
The subject of a further assay is Bacteroides uniformis. Briefly: Antibacterial activity against beta-lactamase producing Bacteroides uniformis by CLSI agar dilution method in presence of Tazobactam. A digest of the protocol: as §2
In assay [12] the test system is Peptostreptococcus anaerobius. Briefly: Antibacterial activity against beta-lactamase producing Peptostreptococcus anaerobius assessed as susceptible isolates by CLSI agar dilution method.
The subject of assay [13] is Prevotella melaninogenica. Briefly: Antibacterial activity against Prevotella melaninogenica assessed as resistant isolates by CLSI agar dilution method.
The subject of assay [14] is Phocaeicola vulgatus. Put plainly: Antibacterial activity against beta-lactamase producing Bacteroides vulgatus by CLSI agar dilution method in presence of Tazobactam. A digest of the protocol: as §1
The next assay has as its system Veillonella parvula. Put plainly: Antibacterial activity against Veillonella parvula by CLSI agar dilution method in presence of Tazobactam. A digest of the protocol:
as §2

The subject of a further assay is Parvimonas micra. Briefly: Antibacterial activity against beta-lactamase producing Micromonas micros by CLSI agar dilution method in presence of Tazobactam. An outline of the steps:
as §1

The subject of assay [15] is Peptostreptococcus anaerobius. Put plainly: Antibacterial activity against beta-lactamase producing Peptostreptococcus anaerobius assessed as susceptible isolates by CLSI agar dilution method in presence of Tazobactam. A digest of the protocol:
as §1

In assay [16] the test system is Fusobacterium nucleatum. Briefly: Antibacterial activity against Fusobacterium nucleatum assessed as resistant isolates by CLSI agar dilution method.
Assay [17] relates to Peptoniphilus asaccharolyticus. Put plainly: Antibacterial activity against beta-lactamase producing Peptoniphilus asaccharolyticus assessed as susceptible isolates by CLSI agar dilution method.
For assay [18], the system named is Clostridium paraputrificum. Briefly: Antibacterial activity against beta-lactamase producing Clostridium paraputrificum by CLSI agar dilution method.
Assay [19] concerns Clostridium septicum. Put plainly: Antibacterial activity against beta-lactamase producing Clostridium septicum assessed as susceptible isolates by CLSI agar dilution method in presence of Tazobactam. An outline of the steps: as §1
The test system of assay [20] is Clostridium septicum. Briefly: Antibacterial activity against beta-lactamase producing Clostridium septicum by CLSI agar dilution method.
In assay [21] the test system is Phocaeicola vulgatus. Briefly: Antibacterial activity against beta-lactamase producing Bacteroides vulgatus assessed as susceptible isolates by CLSI agar dilution method.
The test system of assay [22] is Prevotella melaninogenica. Briefly: Antibacterial activity against Prevotella melaninogenica assessed as resistant isolates by CLSI agar dilution method in presence of Tazobactam. An outline of the steps: (§3)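 207 nonduplicate anaerobic blood isolates from patients with bloodstream infections at NTUH, collected January–December 2006. MICs were determined by agar dilution following CLSI guidelines. Inocula were applied with a Steers replicator onto supplemented Brucella blood agar and incubated 48 h at 35°C in an anaerobic chamber. MIC was the lowest concentration inhibiting growth. B. fragilis ATCC 25285, B. thetaiotaomicron ATCC 29741 and E. lentum ATCC 43055 served as controls in each run.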

The subject of assay [23] is Finegoldia magna. Put plainly: Antibacterial activity against beta-lactamase producing Finegoldia magna by CLSI agar dilution method.
Assay [24] relates to Fusobacterium necrophorum. Put plainly: Antibacterial activity against Fusobacterium necrophorum assessed as susceptible isolates by CLSI agar dilution method.
Assay [25] concerns Bacteroides thetaiotaomicron. Put plainly: Antibacterial activity against beta-lactamase producing Bacteroides thetaiotaomicron assessed as susceptible isolates by CLSI agar dilution method in presence of Tazobactam. A digest of the protocol:
as §2

Another assay concerns Clostridium tertium. Briefly: Antibacterial activity against beta-lactamase producing Clostridium tertium assessed as resistant isolates by CLSI agar dilution method in presence of Tazobactam. An outline of the steps: as §3
The subject of assay [26] is Prevotella melaninogenica. Put plainly: Antibacterial activity against Prevotella melaninogenica assessed as susceptible isolates by CLSI agar dilution method in presence of Tazobactam. A digest of the protocol:
as §2

Assay [27] has as its system Prevotella bivia. Put plainly: Antibacterial activity against Prevotella bivia by CLSI agar dilution method.

As usually defined, the MIC50 is an inhibitory concentration at the 50% level, which refers to growth in some studies and to a panel of isolates in others. A word on the MIC90: it is the lowest concentration that inhibits either 90% of growth or 90% of the strains tested, depending on the study. For the compound `CC1(C)S[C@@H]2[C@H](NC(=O)[C@H](N)c3ccc(O)cc3)C(=O)N2[C@H]1C(=O)O` [AMOXICILLIN], the MIC50 in assay [1] was found to be 0.5 µg/mL; with Clostridium septicum [2], 0.5 µg/mL; with Finegoldia magna [3] it was 0.25 µg/mL; in the assay on Fusobacterium mortiferum [5], 2 µg/mL. Moreover, the MIC90 in assay [1] came out at 2 µg/mL; in the assay with Clostridium septicum [2], 2 µg/mL; in the assay with Finegoldia magna [3] it was 2 µg/mL; in the assay on Fusobacterium mortiferum [5], 4 µg/mL. The Activity in the assay on Bacteroides fragilis was 63%; with Fusobacterium mortiferum [4] it was 89%; with Prevotella bivia [6], 81%; in [7], 94%.

Broadly, the MIC is the lowest concentration found to suppress growth. As for `CCN1CCN(C(=O)N[C@@H](C(=O)N[C@@H]2C(=O)N3[C@@H]2SC(C)(C)[C@@H]3C(=O)O)c2ccccc2)C(=O)C1=O` [PIPERACILLIN], the Activity in the assay with Finegoldia magna [8] was 3%; in assay [12], 97%; in [13] it was 22%; in assay [15], 97%; in the assay on Fusobacterium nucleatum [16], 10%; in assay [17] it was 97%. Further, the Activity amounted to 100% in the assay on Clostridium septicum [19]; 35% with Phocaeicola vulgatus [21]; 0% in [22]; 90% in [24]; 93% in assay [25]; 0% in the assay with Clostridium tertium. Further, the Activity in assay [26] came to 100%. For the same compound, the MIC50 was 0.5 µg/mL in [9]; more than 128 µg/mL against Phocaeicola vulgatus [10]; 0.5 µg/mL with Fusobacterium nucleatum [11]; 8 µg/mL with Bacteroides uniformis; 8 µg/mL in the assay with Phocaeicola vulgatus [14]; 0.03 µg/mL with Parvimonas micra. Further, the MIC50 in assay [18] was determined as 0.25 µg/mL (≈ 0.483 µM); in the assay with Clostridium septicum [20] it was 0.25 µg/mL (≈ 0.483 µM); against Finegoldia magna [23], 0.12 µg/mL (≈ 0.232 µM); with Prevotella bivia [27], 16 µg/mL (≈ 30.9 µM). In addition, the MIC90 in assay [9] is 2 µg/mL; against Phocaeicola vulgatus [10], more than 128 µg/mL; in the assay with Fusobacterium nucleatum [11], 2 µg/mL; with Bacteroides uniformis it was 16 µg/mL; in the assay with Phocaeicola vulgatus [14], 16 µg/mL; in the assay with Parvimonas micra, 2 µg/mL. In addition, the MIC90 in assay [18] came to 2 µg/mL (≈ 3.86 µM); against Clostridium septicum [20] it was 2 µg/mL (≈ 3.86 µM); in the assay with Finegoldia magna [23], 8 µg/mL (≈ 15.5 µM); with Prevotella bivia [27], 128 µg/mL (≈ 247 µM). The MIC is more than 0.03 µg/mL in the assay with Veillonella parvula and 0.03 µg/mL in the assay with Parvimonas micra.
